Assay outcomes from PubChem BioAssay.
CYP2C19 inh = blocks human cytochrome P450 2C19; inhibition, % at 5 µM; CYP2C19 Supersomes, luciferin-H EGE luminescence, 30 min; P33261; AID 778; actives 21% (n = 96,000);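 active = CYP2C19 inhibition above a set limit at 5 µM in the primary screen, cut at about 50% in these data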
Target sequence (P33261 whole entry, looked up): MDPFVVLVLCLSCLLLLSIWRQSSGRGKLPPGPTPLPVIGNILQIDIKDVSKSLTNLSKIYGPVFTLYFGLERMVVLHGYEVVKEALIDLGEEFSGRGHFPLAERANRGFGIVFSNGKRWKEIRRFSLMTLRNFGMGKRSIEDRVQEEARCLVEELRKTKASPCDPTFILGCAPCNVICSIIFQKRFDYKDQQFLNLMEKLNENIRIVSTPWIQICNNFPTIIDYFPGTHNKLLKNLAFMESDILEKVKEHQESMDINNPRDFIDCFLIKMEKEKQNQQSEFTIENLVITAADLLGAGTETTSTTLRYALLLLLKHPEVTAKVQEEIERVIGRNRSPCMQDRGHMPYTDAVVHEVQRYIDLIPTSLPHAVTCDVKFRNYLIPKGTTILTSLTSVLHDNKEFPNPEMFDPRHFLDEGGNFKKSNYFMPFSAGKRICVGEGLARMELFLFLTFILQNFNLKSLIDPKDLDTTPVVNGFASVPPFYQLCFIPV
CYP2C9 act = increases human cytochrome P450 2C9 activity | activation factor at 5 µM | recombinant CYP2C9, luciferin-H conversion, luminescence; active compounds read high; factor 1 = untreated enzyme, 0 = blocked | P11712 | actives 1.4% (n = 96,000);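 active = activation factor of 2 or more for CYP2C9 at a 5 µM dose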
CYP2C19 activ = activators of human cytochrome P450 2C19; recombinant CYP2C19, luciferin-H EGE luminescence; active compounds read high; 0 = fully inhibited enzyme, 1 = untreated enzyme; activation factor at 5 µM; 96,000 tested, under 10 active; AID 1025;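 active = activation factor of at least 2 at 5 µM in the primary screen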
Cav3 T inh = inhibitors of human Cav3.2 T-type calcium channel. O95180. Cav3.2-expressing cells, Fluo-4 calcium fluorescence FDSS; active compounds read low. B-score at 10 µM. actives 4% (n = 100,000);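 active = single-dose well whose peak fluorescence ratio is a statistical outlier from its plate by either plate-standardised score or position-corrected B-score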
CYP2C9 inh = blocks human cytochrome P450 2C9 | actives 20% (n = 96,000) | inhibition, % at 5 µM | CYP2C9 Supersomes, luciferin-H conversion, luminescence | P11712;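 active = blocking of liver enzyme CYP2C9 beyond about 50% at 5 µM, limit read from the data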
Rev-RRE block = HIV Rev-RRE protein-RNA interaction inhibition | AID 704 | actives 0.79% (n = 97,000) | inhibition, % at 8 µM | Rev peptide-RRE RNA binding, FRET;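 active = inhibition above the screen-wide mean plus 3 SD, cut at about 35% in these data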
Target sequence (P05866 whole entry, looked up): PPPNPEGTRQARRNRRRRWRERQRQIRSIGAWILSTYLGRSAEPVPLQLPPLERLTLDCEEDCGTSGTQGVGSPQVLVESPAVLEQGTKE
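Test system: Cy5-tagged RRE RNA duplex with fluorescein-tagged Rev peptide | Read-out: % inhibition of FRET ratio versus controls | Probe or stimulus: Labelled Rev peptide | Incubation: 5 min RNA-compound premix plus 15 min binding step, 25 °C | Technique: FRET fluorescence readout | Benchmarks: DMSO low control, neomycin B high control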
Each line names hits and unclear results; the compound was inactive in the other large screens; [ ] = another dose, or the depositor's remark. Rows were chosen to be rich in hits. Some 27% of all compounds tested hit in one or more screens of this group.

CC(C)(C)C(=O)CC1(O)C(=O)N(Cc2ccccc2)c2ccccc21 (configuration not stated)	CYP2C19 inh 72, CYP2C9 inh 54
COc1ccc(NC(=O)c2ocnc2C)cc1OC	none
Cc1cc(NCCCn2ccnc2)n2c(nc3ccccc32)c1C#N	CYP2C19 inh 77, CYP2C9 inh 83
Cc1ccc(OCCCN2CCCC2)c(C)c1	none
O=C(CSc1ncn(-c2ccccc2)n1)Nc1ccc2c(c1)OCO2	CYP2C19 inh 94.7, CYP2C9 inh 90.3 (no result: Rev-RRE block)
Clc1cc(NCc2cccs2)ccc1N1CCOCC1	CYP2C19 inh 93.8, CYP2C9 inh 80.8
COc1ccc(C2=NCC(CSc3nnc(-c4ccc5c(c4)OCO5)o3)S2)cc1 (configuration not stated)	none
CCC(C(=O)NC1CCCC1)N(Cc1ccc2c(c1)OCO2)C(=O)c1snc(C(N)=O)c1N (configuration not stated)	CYP2C19 inh 92
Cc1cccc(NC(=S)NC(=O)CCc2ccccc2)c1	none
Cn1ncc(Cl)c1C(=O)N1CCCc2ccccc21	CYP2C19 inh 54, CYP2C9 inh 63
CSc1nnc2c(n1)c(C)nn2-c1ccc(C)cc1	none (no result: CYP2C19 inh, CYP2C9 act, CYP2C19 activ, CYP2C9 inh)
COc1ccccc1NC(=O)c1cccc(NC(=O)c2ccco2)c1	CYP2C9 act 2.8 (no result: Cav3 T inh)
COc1cccc(-n2cnc3scc(-c4cccs4)c3c2=O)c1	CYP2C9 inh 79 (no result: Cav3 T inh)
COc1cccc(NC(=O)C(OC(=O)/C=C/c2ccc3c(c2)OCO3)c2ccccc2)c1 (configuration not stated)	Cav3 T inh -5.1, CYP2C9 inh 69
O=C(NCC(c1cccs1)N1CCOCC1)c1ccco1 (configuration not stated)	none
Cc1cc(C(=O)O)c(C)n1-c1ccccc1	CYP2C9 inh 65
CN(Cc1ccccc1)c1nc2c(c(=O)[nH]c(=O)n2C)n1CCSc1ncccn1	none (no result: CYP2C19 inh, CYP2C9 act, CYP2C19 activ, Cav3 T inh, CYP2C9 inh)
CCOc1ccccc1NC(=O)CSc1nnc(-c2cnccn2)n1CC	CYP2C19 inh 87.7 (no result: Rev-RRE block)
CCOC(=O)C1=C(Cc2ccc(F)cc2)C(=O)c2ccccc2C1=O	CYP2C19 inh 87.3
COc1cccc(C2CC(c3ccccc3)Nc3ncnn32)c1 (configuration not stated)	CYP2C19 inh 95
CC1C(=O)CC(c2ccccc2)N(C)C1c1ccccc1 (configuration not stated)	CYP2C19 inh 100, CYP2C9 inh 90 (no result: Rev-RRE block)
O=C(OCCN=C1NS(=O)(=O)c2ccccc21)C1CC(=O)N(c2ccc(Cl)cc2)C1 (configuration not stated)	CYP2C9 inh 63.4
COC(=O)c1cccc(NC(=O)c2ccco2)c1	none (no result: CYP2C19 inh, CYP2C9 act, CYP2C19 activ, CYP2C9 inh)
CCC(=O)N(CC)C1=C(O)c2ccccc2C(=O)C1=O	none
C=CCn1c(SCc2ccccc2)nc2scc(-c3ccc(C)o3)c2c1=O	none
COc1ccc(C2=NOC(C(=O)N3CCCc4ccccc43)C2)cc1 (configuration not stated)	CYP2C9 act 2.2
N#CCc1ccc(C(=O)c2ccccc2)s1	CYP2C19 inh 70
CCOC(=O)C1=C(C)N=C2SC(CC)C(=O)N2C1c1cccc(F)c1 (configuration not stated)	CYP2C19 inh 90.9, CYP2C9 inh 75.3
CCCc1cc(-n2ccnc2)n2c(nc3ccccc32)c1C#N	Rev-RRE block 118[fluorescence artefact?] (no result: Cav3 T inh)
CC[C@@H](C)CN1C(=O)N[C@@H](c2ccccc2)C(C(C)=O)=C1C	none (no result: CYP2C19 inh, CYP2C9 act, CYP2C19 activ, CYP2C9 inh, Rev-RRE block)
CCOc1cc(NC(=S)Nc2ccccc2)c(OCC)cc1NC(=O)c1ccccc1	none
COCC(=O)NC1CCN(C(=O)Nc2ccc(Br)cc2)CC1	none
O=C(Nc1cccc(Cl)c1)c1csc(-c2ccccc2)n1	CYP2C9 inh 58 (no result: Cav3 T inh)
CCN(CC)c1ccc(/C=C/c2nc3ccccc3s2)cc1	Cav3 T inh -3.9, Rev-RRE block 123[fluorescence artefact?]
O=C(Nc1cc(Cl)cc(Cl)c1)c1ccc(Cn2c(=O)[nH]c3ccsc3c2=O)cc1	none (no result: CYP2C19 inh, CYP2C9 act, CYP2C19 activ, CYP2C9 inh, Rev-RRE block)
O=C(CSc1nnc(CCCO)n1-c1ccccc1)NCCc1ccccc1	none
Cc1ccccc1-c1nnc(NC(=O)c2cc3ccccc3oc2=O)s1	none (no result: CYP2C19 inh, CYP2C9 act, CYP2C19 activ, CYP2C9 inh, Rev-RRE block)
N#CC1(c2nc3ccccc3[nH]2)CC1c1ccc2c(c1)OCO2 (configuration not stated)	CYP2C19 inh 92, CYP2C9 inh 64
O=C(CSCC(=O)Nc1nc(-c2ccc3c(c2)OCO3)cs1)Nc1nccs1	none (no result: CYP2C19 inh, CYP2C9 act, CYP2C19 activ, CYP2C9 inh, Rev-RRE block)
CC(C)(C)CNc1cc(N2CCCC2)ccc1[N+](=O)[O-]	none
CCS(=O)(=O)N1CCCC(C(=O)NCCCN2CCCC2=O)C1 (configuration not stated)	none
CC(C)NC(=O)/C(=C\c1cccc([N+](=O)[O-])c1)NC(=O)c1ccccc1	none
Cc1cc(C(=O)NCc2cccs2)cs1	CYP2C19 inh 73
NC(=O)[C@@H]1CC2(CC(c3cccc(NC(=O)[C@@H]4CCC(=O)N4)c3)=NO2)CN1C(=O)Cc1ccc([N+](=O)[O-])cc1 (some centres not stated)	none (no result: CYP2C19 inh, CYP2C9 act, CYP2C19 activ, CYP2C9 inh, Rev-RRE block)
CCc1cc(C(=O)O)c(NC(=O)C(c2ccccc2)c2ccccc2)s1	CYP2C9 inh 97
Oc1ccccc1-c1cc(-c2ccccc2Cl)[nH]n1	none
CCc1nnc(NC(=O)CSc2nnc(-c3cccnc3)n2CC)s1	none
CC(=O)Nc1ccc(NC(=O)Cn2cc3c(n2)CCC(C)C3)cc1 (configuration not stated)	none (no result: CYP2C19 inh, CYP2C9 act, CYP2C19 activ, CYP2C9 inh)
Cc1ccc(Cn2ccc(-c3cnc(-c4ccccc4)s3)n2)cc1	none
O=[N+]([O-])c1cc(S(=O)(=O)Nc2cccc(C(F)(F)F)c2)ccc1-n1nnc2ccccc21	CYP2C19 inh 93, Cav3 T inh -5.6, CYP2C9 inh 98
CCOC(=O)c1cnc(SCC(=O)Nc2ccc3c(c2)OCCO3)nc1N	CYP2C9 inh 69.3
CCOc1ccc(OCc2ccc(C(=O)N3CCc4ccccc4C3)o2)cc1	CYP2C19 inh 51, Cav3 T inh -2.8
CCn1c(SCc2ccc(C#N)cc2)nnc1-c1cccc(Cl)c1	CYP2C19 inh 65.0
CCOC(=O)Cc1csc(NC(=O)c2ccc(OC)c(OC)c2)n1	none
COC(=O)c1ccc(Cl)c(NC(=O)CN(c2ccc(OC)cc2)S(=O)(=O)c2ccccc2)c1	none (no result: CYP2C19 inh, CYP2C9 act, CYP2C19 activ, CYP2C9 inh)
CS(=O)(=O)N(CC(=O)NC1CC1)c1cccc(F)c1	CYP2C19 inh 88 (no result: Cav3 T inh)
CCNC(=O)CSc1nnc(-c2cccc(S(=O)(=O)N(CC)CC)c2)n1CCc1ccccc1	none
O=C1CCCN1c1ccc(S(=O)(=O)Nc2ccc3c(c2)OCCO3)cc1	none
CCCCn1c(SCC(=O)Nc2ccccc2C(F)(F)F)nc2ccsc2c1=O	none
CSc1cccc(NC(=O)C2CCN(S(=O)(=O)c3ccc(F)cc3)CC2)c1	none
COc1nc(C)nc(NC(=O)NS(=O)(=O)c2ccc(C)cc2)n1	none
